Reference: ChEMBL document CHEMBL5724801, “EUbOPEN Chemogenomics Library - Multiplex” (2024)
Where “and” joins values, the source holds several entries; their conditions need not be identical. Equal values may be shown once.

Test system: HEK-293T
Assay: Multiplex assay against HEK293T
Type: toxicity, cell-based
Conditions: human
Procedure, shortened: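 With compound added, live cells were imaged on a CQ1 microscope at 37°C and 5% CO2; staining with Hoechst33342, BioTracker Green Microtubule Cytoskeleton Dye, MitoTracker Red and Annexin V Alexa Fluor 680 had been done at seeding. The CellPathfinder machine-learning gating scheme split cells into Hoechst high-intensity objects or normal cells, normal cells into healthy, pyknosed or fragmented nuclei, and pyknosed cells into mitotic or apoptotic. The tubulin, mitochondrial-mass and membrane-permeability phenotypes are per cents of healthy-nucleus cells.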

[1] = 12 h, 10 µM, compound concentration 10 uM
[2] = 24 h, 10 µM, compound concentration 10 uM
[3] = 48 h, 10 µM, compound concentration 10 uM
[4] = 12 h, 1 µM, compound concentration 1 uM
[5] = 24 h, 1 µM, compound concentration 1 uM
[6] = 48 h, 1 µM, compound concentration 1 uM

CC(=O)O[C@H]1C(=O)[C@@]2(C)[C@H]([C@H](OC(=O)c3ccccc3)[C@]3(O)C[C@H](OC(=O)[C@H](O)[C@@H](NC(=O)c4ccccc4)c4ccccc4)C(C)=C1C3(C)C)[C@]1(OC(C)=O)CO[C@@H]1C[C@@H]2O [PACLITAXEL]
Population Apoptotic (%) [1]: 41% and 56%
Population Fragmented Nuclei (%) [1]: 7% and 5%
Population Healthy Nuclei (%) [1]: 74% and 64%
Population Hoechst High Intensity Objects (%) [1]: 16% and 14%
Population Membrane Permeable-Phenotype (%) [1]: 0%
Population Mitochondria Different-Phenotype (%) [1]: 79% and 84%
Population Mitotic Cells (%) [1]: 58% and 43%
Population Normal (%) [1]: 83% and 85%
Population Pyknosed Nuclei (%) [1]: 17% and 29%
Population Tubulin-Different-Phenotype (%) [1]: 11% and 16%
Population Apoptotic (%) [2]: 35% and 47%
Population Fragmented Nuclei (%) [2]: 10% and 8%
Population Healthy Nuclei (%) [2]: 70% and 73%
Population Hoechst High Intensity Objects (%) [2]: 16% and 15%
Population Membrane Permeable-Phenotype (%) [2]: 0%
Population Mitochondria Different-Phenotype (%) [2]: 72% and 82%
Population Mitotic Cells (%) [2]: 64% and 52%
Population Normal (%) [2]: 83% and 84%
Population Pyknosed Nuclei (%) [2]: 18% and 17%
Population Tubulin-Different-Phenotype (%) [2]: 8% and 16%
Population Apoptotic (%) [3]: 29% and 69%
Population Fragmented Nuclei (%) [3]: 15% and 10%
Population Healthy Nuclei (%) [3]: 68% and 70%
Population Hoechst High Intensity Objects (%) [3]: 11%
Population Membrane Permeable-Phenotype (%) [3]: 0%
Population Mitochondria Different-Phenotype (%) [3]: 64% and 70%
Population Mitotic Cells (%) [3]: 70% and 30%
Population Normal (%) [3]: 88%
Population Pyknosed Nuclei (%) [3]: 15% and 19%
Population Tubulin-Different-Phenotype (%) [3]: 2% and 11%

Cc1cc(C)cc(C(=O)NOCCCCCC(=O)NO)c1
Population Apoptotic (%) [4]: 7.89% and 11.48%
Population Fragmented Nuclei (%) [4]: 1.15% and 1.27%
Population Healthy Nuclei (%) [4]: 55.3% and 21.02%
Population Hoechst High Intensity Objects (%) [4]: 0% and 0.63%
Population Membrane Permeable-Phenotype (%) [4]: 0% and 9.09%
Population Mitochondria Different-Phenotype (%) [4]: 25.91% and 12.12%
Population Mitotic Cells (%) [4]: 92.11% and 88.52%
Population Normal (%) [4]: 100% and 99.37%
Population Pyknosed Nuclei (%) [4]: 43.55% and 77.71%
Population Tubulin-Different-Phenotype (%) [4]: 7.25% and 18.18%
Total Cell Count [4]: 349 and 158
Population Apoptotic (%) [1]: 9.87% and 7.69%
Population Fragmented Nuclei (%) [1]: 3.28% and 1.65%
Population Healthy Nuclei (%) [1]: 51.34% and 26.92%
Population Hoechst High Intensity Objects (%) [1]: 0.3% and 0%
Population Membrane Permeable-Phenotype (%) [1]: 1.16% and 0%
Population Mitochondria Different-Phenotype (%) [1]: 29.65% and 12.24%
Population Mitotic Cells (%) [1]: 90.13% and 92.31%
Population Normal (%) [1]: 99.7% and 100%
Population Pyknosed Nuclei (%) [1]: 45.37% and 71.43%
Total Cell Count [1]: 336 and 182
Population Apoptotic (%) [5]: 32.32% and 20.49%
Population Fragmented Nuclei (%) [5]: 0.99% and 2.29%
Population Healthy Nuclei (%) [5]: 74.57% and 28%
Population Hoechst High Intensity Objects (%) [5]: 0.25% and 0.57%
Population Membrane Permeable-Phenotype (%) [5]: 1.66% and 0%
Population Mitochondria Different-Phenotype (%) [5]: 25.5% and 16.33%
Population Mitotic Cells (%) [5]: 67.68% and 79.51%
Population Normal (%) [5]: 99.75% and 99.43%
Population Pyknosed Nuclei (%) [5]: 24.44% and 69.71%
Population Tubulin-Different-Phenotype (%) [5]: 17.88% and 30.61%
Total Cell Count [5]: 406 and 176
Population Apoptotic (%) [2]: 24.32% and 10.53%
Population Fragmented Nuclei (%) [2]: 3.75% and 3.33%
Population Healthy Nuclei (%) [2]: 73.12% and 33.33%
Population Hoechst High Intensity Objects (%) [2]: 0%
Population Membrane Permeable-Phenotype (%) [2]: 0% and 1.67%
Population Mitotic Cells (%) [2]: 75.68% and 89.47%
Population Normal (%) [2]: 100%
Population Pyknosed Nuclei (%) [2]: 23.12% and 63.33%
Population Tubulin-Different-Phenotype (%) [2]: 4.27% and 1.67%
Total Cell Count [2]: 320 and 180
Population Apoptotic (%) [6]: 23.33% and 32.22%
Population Fragmented Nuclei (%) [6]: 5.26% and 1.12%
Population Healthy Nuclei (%) [6]: 76.52% and 48.6%
Population Hoechst High Intensity Objects (%) [6]: 1% and 0%
Population Membrane Permeable-Phenotype (%) [6]: 1.59% and 2.3%
Population Mitochondria Different-Phenotype (%) [6]: 50.26% and 32.18%
Population Mitotic Cells (%) [6]: 76.67% and 67.78%
Population Normal (%) [6]: 99% and 100%
Population Pyknosed Nuclei (%) [6]: 18.22% and 50.28%
Total Cell Count [6]: 499 and 179
Population Apoptotic (%) [3]: 30.43% and 28%
Population Fragmented Nuclei (%) [3]: 3.91% and 6.29%
Population Healthy Nuclei (%) [3]: 63.35% and 36.57%
Population Hoechst High Intensity Objects (%) [3]: 0.35% and 0.57%
Population Membrane Permeable-Phenotype (%) [3]: 3.37% and 0%
Population Mitotic Cells (%) [3]: 69.57% and 72%
Population Normal (%) [3]: 99.65% and 99.43%
Population Pyknosed Nuclei (%) [3]: 32.74% and 57.14%
Population Tubulin-Different-Phenotype (%) [3]: 7.87% and 17.19%
Total Cell Count [3]: 282 and 176

COc1cc2nc(N3CCN(C(=O)COc4c(OC)cccc4C(C)C)CC3)nc(N)c2cc1OC.Cl.Cl
Population Apoptotic (%) [4]: 35% and 46%
Population Fragmented Nuclei (%) [4]: 12% and 8%
Population Healthy Nuclei (%) [4]: 77% and 81%
Population Hoechst High Intensity Objects (%) [4]: 5% and 4%
Population Membrane Permeable-Phenotype (%) [4]: 0%
Population Mitochondria Different-Phenotype (%) [4]: 48% and 58%
Population Mitotic Cells (%) [4]: 64% and 53%
Population Normal (%) [4]: 94% and 95%
Population Pyknosed Nuclei (%) [4]: 9%
Population Tubulin-Different-Phenotype (%) [4]: 23% and 18%
Total Cell Count [4]: 402 and 365
Population Apoptotic (%) [1]: 52% and 57%
Population Fragmented Nuclei (%) [1]: 13% and 14%
Population Healthy Nuclei (%) [1]: 69% and 67%
Population Hoechst High Intensity Objects (%) [1]: 25% and 18%
Population Membrane Permeable-Phenotype (%) [1]: 1% and 3%
Population Mitochondria Different-Phenotype (%) [1]: 74% and 66%
Population Mitotic Cells (%) [1]: 48% and 42%
Population Normal (%) [1]: 74% and 81%
Population Pyknosed Nuclei (%) [1]: 17% and 18%
Population Tubulin-Different-Phenotype (%) [1]: 81% and 66%
Total Cell Count [1]: 386 and 286
Population Apoptotic (%) [5]: 35% and 42%
Population Fragmented Nuclei (%) [5]: 11% and 8%
Population Healthy Nuclei (%) [5]: 77% and 84%
Population Hoechst High Intensity Objects (%) [5]: 5% and 2%
Population Membrane Permeable-Phenotype (%) [5]: 0%
Population Mitochondria Different-Phenotype (%) [5]: 27% and 44%
Population Mitotic Cells (%) [5]: 64% and 57%
Population Normal (%) [5]: 95% and 97%
Population Pyknosed Nuclei (%) [5]: 10% and 7%
Population Tubulin-Different-Phenotype (%) [5]: 19% and 16%
Total Cell Count [5]: 540 and 472
Population Apoptotic (%) [2]: 42% and 51%
Population Fragmented Nuclei (%) [2]: 14% and 13%
Population Healthy Nuclei (%) [2]: 64% and 59%
Population Hoechst High Intensity Objects (%) [2]: 29% and 39%
Population Membrane Permeable-Phenotype (%) [2]: 2%
Population Mitochondria Different-Phenotype (%) [2]: 68% and 72%
Population Mitotic Cells (%) [2]: 57% and 48%
Population Normal (%) [2]: 70% and 60%
Population Pyknosed Nuclei (%) [2]: 21% and 27%
Population Tubulin-Different-Phenotype (%) [2]: 69% and 63%
Total Cell Count [2]: 498 and 286
Population Apoptotic (%) [6]: 28% and 11%
Population Fragmented Nuclei (%) [6]: 16% and 15%
Population Healthy Nuclei (%) [6]: 76% and 78%
Population Hoechst High Intensity Objects (%) [6]: 2% and 3%
Population Membrane Permeable-Phenotype (%) [6]: 1% and 0%
Population Mitochondria Different-Phenotype (%) [6]: 18%
Population Mitotic Cells (%) [6]: 71% and 88%
Population Normal (%) [6]: 97% and 96%
Population Pyknosed Nuclei (%) [6]: 6%
Population Tubulin-Different-Phenotype (%) [6]: 11% and 12%
Total Cell Count [6]: 930 and 737
Population Apoptotic (%) [3]: 31% and 30%
Population Fragmented Nuclei (%) [3]: 18% and 17%
Population Healthy Nuclei (%) [3]: 56% and 59%
Population Hoechst High Intensity Objects (%) [3]: 41% and 46%
Population Membrane Permeable-Phenotype (%) [3]: 3% and 1%
Population Mitochondria Different-Phenotype (%) [3]: 48% and 49%
Population Mitotic Cells (%) [3]: 68% and 69%
Population Normal (%) [3]: 58% and 53%
Population Pyknosed Nuclei (%) [3]: 25% and 23%
Population Tubulin-Different-Phenotype (%) [3]: 56% and 38%
Total Cell Count [3]: 660 and 430
